Reference: ChEMBL document CHEMBL1152588, “New potent P-glycoprotein modulators with the cucurbitane scaffold and their synergistic interaction with doxorubicin on resistant cancer cells” (Bioorg Med Chem, 2009)

Assays:
[1] = molecular target: T1, ATP-dependent translocase ABCB1 (Homo sapiens, UniProt P08183); test: Reversal of human MDR1-mediated multidrug resistance in mouse L5178Y cells expressing MDR1 assessed as forward scatter count measured by cell size ratio at 2 uM after 10 mins by flow cytometry; format: cell-based
T1 sequence (P08183 whole entry): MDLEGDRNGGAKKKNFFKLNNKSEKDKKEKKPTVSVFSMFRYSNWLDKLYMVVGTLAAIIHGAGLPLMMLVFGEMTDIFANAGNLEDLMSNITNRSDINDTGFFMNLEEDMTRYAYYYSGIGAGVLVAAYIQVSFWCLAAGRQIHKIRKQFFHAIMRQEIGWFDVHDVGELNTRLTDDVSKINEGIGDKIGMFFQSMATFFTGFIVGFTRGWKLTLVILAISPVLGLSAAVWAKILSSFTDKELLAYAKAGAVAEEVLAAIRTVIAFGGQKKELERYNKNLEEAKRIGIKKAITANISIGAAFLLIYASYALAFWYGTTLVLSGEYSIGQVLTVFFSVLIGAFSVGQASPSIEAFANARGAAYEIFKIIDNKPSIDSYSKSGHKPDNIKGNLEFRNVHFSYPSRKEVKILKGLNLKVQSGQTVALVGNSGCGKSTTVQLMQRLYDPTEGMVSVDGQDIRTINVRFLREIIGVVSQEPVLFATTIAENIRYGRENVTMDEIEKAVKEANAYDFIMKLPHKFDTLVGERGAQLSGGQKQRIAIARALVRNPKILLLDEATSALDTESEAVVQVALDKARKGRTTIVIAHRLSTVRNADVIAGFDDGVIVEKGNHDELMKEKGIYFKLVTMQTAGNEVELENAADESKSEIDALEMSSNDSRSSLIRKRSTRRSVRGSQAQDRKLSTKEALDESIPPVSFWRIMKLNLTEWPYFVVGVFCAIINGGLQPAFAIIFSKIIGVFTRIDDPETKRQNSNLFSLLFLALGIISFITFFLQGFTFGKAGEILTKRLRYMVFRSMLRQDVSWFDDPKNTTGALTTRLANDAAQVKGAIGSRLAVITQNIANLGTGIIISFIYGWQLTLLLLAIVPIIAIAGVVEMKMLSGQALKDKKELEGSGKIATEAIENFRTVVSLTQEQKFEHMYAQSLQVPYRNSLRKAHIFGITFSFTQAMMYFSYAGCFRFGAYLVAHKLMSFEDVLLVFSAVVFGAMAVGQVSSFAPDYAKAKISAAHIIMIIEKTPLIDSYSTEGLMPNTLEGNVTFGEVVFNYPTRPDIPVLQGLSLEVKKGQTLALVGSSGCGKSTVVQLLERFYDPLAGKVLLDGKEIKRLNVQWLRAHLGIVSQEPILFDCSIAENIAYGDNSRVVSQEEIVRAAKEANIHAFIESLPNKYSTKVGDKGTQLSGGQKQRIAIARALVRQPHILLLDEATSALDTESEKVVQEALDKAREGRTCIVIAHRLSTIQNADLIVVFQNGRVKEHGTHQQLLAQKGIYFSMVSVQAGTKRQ
In short: (§1)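 Parental and MDR1-transfected L5178 cells at 2×10^6/mL in serum-free McCoy's 5A. Compound (0.5–20 µM; verapamil 22 µM as positive control) added 10 min at room temperature, then rhodamine 123 20 min at 37 °C. Cells washed twice, resuspended in PBS, flow cytometry on 10,000 cells (FSC, SSC, mean FL-1). FAR = (MDR treated/MDR control)/(parental treated/parental control); single representative experiment.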

[2] = molecular target: T1, ATP-dependent translocase ABCB1; test: Reversal of human MDR1-mediated multidrug resistance in mouse L5178Y cells expressing MDR1 assessed as forward scatter count measured by cell size ratio at 20 uM after 10 mins by flow cytometry; format: cell-based; in short: as §1
[3] = molecular target: T1, ATP-dependent translocase ABCB1; test: Reversal of human MDR1-mediated multidrug resistance in mouse L5178Y cells expressing MDR1 assessed as side scatter count measured by cell size ratio at 2 uM after 10 mins by flow cytometry; format: cell-based; in short: as §1
[4] = molecular target: T1, ATP-dependent translocase ABCB1; test: Reversal of human MDR1-mediated multidrug resistance in mouse L5178Y cells expressing MDR1 assessed as side scatter count measured by cell size ratio at 20 uM after 10 mins by flow cytometry; format: cell-based; in short: as §1
[5] = molecular target: T1, ATP-dependent translocase ABCB1; test: Reversal of human MDR1-mediated multidrug resistance in mouse L5178Y cells expressing MDR1 assessed as mean fluorescence intensity of rhodamine-123 uptake at 2 uM after 10 mins by flow cytometry; format: cell-based; in short: as §1
[6] = molecular target: T1, ATP-dependent translocase ABCB1; test: Reversal of human MDR1-mediated multidrug resistance in mouse L5178Y cells expressing MDR1 assessed as mean fluorescence intensity of rhodamine-123 uptake at 20 uM after 10 mins by flow cytometry; format: cell-based; in short: as §1
[7] = molecular target: T1, ATP-dependent translocase ABCB1; test: Reversal of human MDR1-mediated multidrug resistance in mouse L5178Y cells expressing MDR1 assessed as fluorescence activity ratio at 2 uM after 10 mins by rhodamine-123 exclusion test; format: cell-based; in short: as §1
[8] = molecular target: T1, ATP-dependent translocase ABCB1; test: Reversal of human MDR1-mediated multidrug resistance in mouse L5178Y cells expressing MDR1 assessed as fluorescence activity ratio at 20 uM after 10 mins by rhodamine-123 exclusion test; format: cell-based; in short: as §1
L5178Y [9] = test: Reversal of multidrug resistance in mouse L5178Y cells assessed as mean fluorescence intensity of rhodamine-123 uptake after 10 mins by flow cytometry; format: functional; in short: as §1
L5178Y [10] = test: Reversal of human MDR1-mediated multidrug resistance in mouse L5178Y cells expressing MDR1 assessed as mean fluorescence intensity of rhodamine-123 uptake after 10 mins by flow cytometry; format: functional; in short: as §1
L5178Y [11] = test: Antiproliferative activity against mouse L5178Y cells after 72 hrs by MTT assay; format: functional; details: read-out: ID50 (the source's name)
In short: (§2)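 L5178 mouse T-cell lymphoma cells, parental or transfected with human MDR1 via pHa MDR1/A retrovirus. Transfected cells were kept under 60 ng/mL colchicine. Cells grew in McCoy's 5A with 10% heat-inactivated horse serum at 37 °C, 5% CO2. 1×10^4 cells/well with rising compound concentrations, 72 h at 37 °C. MTT 4 h, SDS 10% overnight, OD 550 nm (ref 630 nm). % inhibition vs cell/medium controls; ID50 mean ± SD of three experiments.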

L5178Y [12] = test: Antiproliferative activity against multidrug resistance mouse L5178Y cells expressing human MDR1 after 72 hrs by MTT assay; format: functional; details: read-out: ID50 (the source's name); in short: as §2
[13] = Octanol-water partition coefficient, log D of the compound; format: physicochemical
L5178Y [14] = test: Potentiation of doxorubicin-induced anticancer activity against mouse L5178Y cells expressing MDR1 assessed as fractional inhibitory concentration after 72 hrs by checkerboard microplate assay; format: functional
In short: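 Checkerboard combination on MDR1-transfected L5178 lymphoma cells: doxorubicin diluted along one plate axis, resistance modifier along the other; 5×10^4 cells/well; 72 h at 37 °C in CO2 incubator; growth read by MTT staining. FIC = ID50 in combination/ID50 alone for each agent; summed FIX <0.5 synergism, 0.51–1 additive, 1–2 indifferent, >2 antagonism.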

[15] = molecular target: T1, ATP-dependent translocase ABCB1; test: Reversal of human MDR1-mediated multidrug resistance in mouse L5178Y cells expressing MDR1 assessed as forward scatter count measured by cell size ratio at 0.5 uM after 10 mins by flow cytometry; format: cell-based; in short: as §1
[16] = molecular target: T1, ATP-dependent translocase ABCB1; test: Reversal of human MDR1-mediated multidrug resistance in mouse L5178Y cells expressing MDR1 assessed as forward scatter count measured by cell size ratio at 1 uM after 10 mins by flow cytometry; format: cell-based; in short: as §1
[17] = molecular target: T1, ATP-dependent translocase ABCB1; test: Reversal of human MDR1-mediated multidrug resistance in mouse L5178Y cells expressing MDR1 assessed as side scatter count measured by cell size ratio at 0.5 uM after 10 mins by flow cytometry; format: cell-based; in short: as §1
[18] = molecular target: T1, ATP-dependent translocase ABCB1; test: Reversal of human MDR1-mediated multidrug resistance in mouse L5178Y cells expressing MDR1 assessed as side scatter count measured by cell size ratio at 1 uM after 10 mins by flow cytometry; format: cell-based; in short: as §1
[19] = molecular target: T1, ATP-dependent translocase ABCB1; test: Reversal of human MDR1-mediated multidrug resistance in mouse L5178Y cells expressing MDR1 assessed as mean fluorescence intensity of rhodamine-123 uptake at 0.5 uM after 10 mins by flow cytometry; format: cell-based; in short: as §1
[20] = molecular target: T1, ATP-dependent translocase ABCB1; test: Reversal of human MDR1-mediated multidrug resistance in mouse L5178Y cells expressing MDR1 assessed as mean fluorescence intensity of rhodamine-123 uptake at 1 uM after 10 mins by flow cytometry; format: cell-based; in short: as §1
[21] = molecular target: T1, ATP-dependent translocase ABCB1; test: Reversal of human MDR1-mediated multidrug resistance in mouse L5178Y cells expressing MDR1 assessed as fluorescence activity ratio at 0.5 uM after 10 mins by rhodamine-123 exclusion test; format: cell-based; in short: as §1
[22] = molecular target: T1, ATP-dependent translocase ABCB1; test: Reversal of human MDR1-mediated multidrug resistance in mouse L5178Y cells expressing MDR1 assessed as fluorescence activity ratio at 1 uM after 10 mins by rhodamine-123 exclusion test; format: cell-based; in short: as §1
L5178Y [23] = test: Reversal of human MDR1-mediated multidrug resistance in mouse L5178Y cells expressing MDR1 fluorescence activity ratio of rhodamine-123 uptake after 10 mins by flow cytometry

Compound	Activity [1]	Activity [2]	Activity [3]	Activity [4]	Activity [5]	Activity [6]	Activity [7]	Activity [8]	logD [13]	Activity (L5178Y [9])	Activity (L5178Y [10])	IC50 (L5178Y [11]) [µM]	IC50 (L5178Y [12]) [µM]	fractional inhibitory concentration index (FICI) (L5178Y [14])	further results
C[C@H](C/C=C/C(C)(C)O)[C@H]1CC[C@@]2(C)[C@@H]3[C@@H](O)C=C4[C@@H](CC[C@H](O)[C@]4(C)CO)[C@]3(C)CC[C@]12C [BALSAMINAGENIN A]	441.8	447.4	261.2	257.6	13.95	579.8	1.07	44.3	5.2	959.5	10.6	19.5	25.9		
COC(C)(C)/C=C/C[C@@H](C)[C@H]1CC[C@@]2(C)[C@@H]3[C@@H](O)C=C4[C@@H](CC[C@H](O)[C@]4(C)CO)[C@]3(C)CC[C@]12C [BALSAMINAGENIN B]	428.7	454.4	261.1	238.6	78.4	1365.1	5.98	104.2	5.8	959.5	10.6	15.4	16.8	0.18	
COC(C)(C)/C=C/C[C@@H](C)[C@H]1CC[C@@]2(C)[C@@H]3[C@@H](O[C@H]4O[C@@H](CO)[C@H](O)[C@H](O)[C@@H]4O)C=C4[C@@H](CC[C@H](O)C4(C)C)[C@]3(C)CC[C@]12C [BALSAMINOSIDE A]	429.6	441.6	253.8	249.7	19	1171.1	1.45	89.4	5.3	959.5	10.6	8.3	20.8	0.37	
CO[C@H]1C=C2[C@@H](CC[C@H](O)C2(C)C)[C@]2(C)CC[C@]3(C)[C@@H]([C@H](C)C[C@@H](O)C=C(C)C)CC[C@@]3(C)[C@H]12 [KARAVELAGENIN C]	468.8	551.8	215.4	206.8	365.7	399.5	42.1	46	7.3	1034.3	9.5	6.3	16.8	0.28	Activity [15]: 456.4; Activity [16]: 460.7; Activity [17]: 215.3; Activity [18]: 217.8; Activity [19]: 12.7; Activity [20]: 130; Activity [21]: 1.5; Activity [22]: 15
CCCC(=O)O[C@@H](C=C(C)C)C[C@@H](C)[C@H]1CC[C@@]2(C)[C@@H]3[C@@H](OC)C=C4[C@@H](CC[C@H](O)C4(C)C)[C@]3(C)CC[C@]12C [KARAVOATE E]	448.7	461.9	235.9	236.3	18	388.7	1	21.7	8.7			51	73.8		
COc1ccc(CCN(C)CCCC(C#N)(c2ccc(OC)c(OC)c2)C(C)C)cc1OC (stereo unspecified) [VERAPAMIL]											97.1				FAR (L5178Y [23]): 7.4

Second part, led by results:

Activity [1]	Activity [2]	Activity [3]	Activity [4]	Activity [5]	Activity [6]	Activity [7]	Activity [8]	logD [13]	Compound	Activity (L5178Y [9])	Activity (L5178Y [10])	IC50 (L5178Y [11]) [µM]	IC50 (L5178Y [12]) [µM]	fractional inhibitory concentration index (FICI) (L5178Y [14])	further results
470.2	518.1	254.9	222.4	671.2	612.7	35.2	34.2	8	CO[C@H]1C=C2[C@@H](CC[C@H](O)C2(C)C)[C@]2(C)CC[C@]3(C)[C@@H]([C@H](C)C[C@H](C=C(C)C)OC(C)=O)CC[C@@]3(C)[C@H]12 [KARAVOATE A]			26	34.8	0.44	
454.9	462.9	247	249.3	102.1	671.2	5.7	37.5	8.6	CO[C@H]1C=C2[C@@H](CC[C@H](OC(C)=O)C2(C)C)[C@]2(C)CC[C@]3(C)[C@@H]([C@H](C)C[C@H](C=C(C)C)OC(C)=O)CC[C@@]3(C)[C@H]12 [KARAVOATE B]			48.8	60.2		
466.3	481.3	249.9	242.5	30.3	726.8	1.7	40.6	8.3	CCC(=O)O[C@@H](C=C(C)C)C[C@@H](C)[C@H]1CC[C@@]2(C)[C@@H]3[C@@H](OC)C=C4[C@@H](CC[C@H](O)C4(C)C)[C@]3(C)CC[C@]12C [KARAVOATE C]			41.4	43.5		
454	463.1	237.9	230.8	16.2	42.3	0.9	2.4	8.9	CCC(=O)O[C@H]1CC[C@@H]2C(=C[C@H](OC)[C@@H]3[C@@]2(C)CC[C@]2(C)[C@@H]([C@H](C)C[C@H](C=C(C)C)OC(=O)CC)CC[C@@]32C)C1(C)C [KARAVOATE D]			> 133	> 133		
